Test results published in ChEMBL document CHEMBL4715714, “Design, synthesis and biological evaluation of thiosemicarbazones, hydrazinobenzothiazoles and arylhydrazones as anticancer agents with a potential to overcome multidrug resistance” (Eur J Med Chem, 2016).
Activity calls are given as the source filed them. The calls are words filed in the database; no cut-off is given here.

What was measured:
[1] = Cytotoxicity against human A2780adr cells assessed as inhibition of cell proliferation incubated for 72 hrs by MTT assay; type: functional, cell-based; details: A2780 ADR
Summary of the method: (§1)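 Cells were seeded (10000/well for A2780, 5000/well for MES-SA/Dx5 and KB-3-1/V1) and left to attach 12 h, then exposed to compound for 72 h. Medium was removed, and MTT (0.83 mg/mL) was added for 1 h at 37 °C. Cells were lysed in DMSO and absorbance read at 540 nm. Signal was corrected for unstained lysate background, normalized to untreated cells, and IC50 taken from a sigmoidal dose-response fit.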

[2] = system: KB-V1; assay: Cytotoxicity against human KB-V1 cells assessed as inhibition of cell proliferation incubated for 72 hrs by MTT assay; type: functional, cell-based; details: KB-V1, 72 h; summary of the method: as §1
[3] = system: MES-SA; assay: Cytotoxicity against human MES-SA cells transfected with mCherry fluorescent protein assessed as inhibition of cell proliferation incubated for 72 hrs by fluorescent assay; type: functional, cell-based; details: for IC50: Homo sapiens, MES-SA, 72 h
Summary of the method: (§2)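 MES-SA and MES-SA/Dx5 cells were made to stably express mCherry by lentiviral transduction. Cells were seeded at 5000 (96-well) or 2500 (384-well) per well, allowed to attach 24 h, then treated with compound dilutions for 72 h. Viability was read as fluorescence, excitation 585 nm, emission 610 nm.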

[4] = system: MES-SA; assay: Cytotoxicity against human MES-SA cells assessed as inhibition of cell proliferation incubated for 72 hrs by MTT assay; type: functional, cell-based; summary of the method: as §1
[5] = system: A2780; assay: Cytotoxicity against human A2780 cells assessed as inhibition of cell proliferation incubated for 72 hrs by MTT assay; type: functional, cell-based; details: A2780, 72 h; summary of the method: as §1
[6] = system: MES-SA/Dx5; assay: Cytotoxicity against human MES-SA/DX5 cells transfected with mCherry fluorescent protein assessed as inhibition of cell proliferation incubated for 72 hrs by fluorescent assay; type: functional, cell-based; details: for IC50: Homo sapiens, MES-SA/Dx5, 72 h; summary of the method: as §2
[7] = system: KB 3-1; assay: Cytotoxicity against human KB-3-1 cells assessed as inhibition of cell proliferation incubated for 72 hrs by MTT assay; type: functional, cell-based; details: KB 3-1, 72 h; summary of the method: as §1
[8] = system: MES-SA/Dx5; assay: Cytotoxicity against human MES-SA/DX5 cells assessed as inhibition of cell proliferation incubated for 72 hrs by MTT assay; type: functional, cell-based; details: MES-SA/Dx5, 72 h; summary of the method: as §1
[9] = Selectivity ratio of IC50 for human MES-SA cells transfected with mCherry to IC50 for human MES-SA/DX5 cells transfected with mCherry incubated for 72 hrs by fluorescent assay; type: functional
[10] = system: MES-SA/Dx5; assay: Cytotoxicity against human MES-SA/DX5 cells transfected with mCherry fluorescent protein incubated for 72 hrs in presence of efflux pump inhibitor, Tariquidar by fluorescence assay; type: functional, cell-based
Summary of the method: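 The mCherry-expressing cells (lentiviral) were seeded at 5000 or 2500 per well, attached for 24 h, and exposed 72 h to compounds with Tariquidar coadministered. Live-cell signal was fluorescence at 585 nm excitation and 610 nm emission.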

[11] = system: MES-SA/Dx5; assay: Cytotoxicity against human MES-SA/DX5 cells incubated for 72 hrs in presence of efflux pump inhibitor, Tariquidar by MTT assay; type: functional, cell-based
Summary of the method: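 Run as the 72 h MTT viability readout (12 h attachment, MTT 0.83 mg/mL for 1 h, DMSO lysis, A540), with the P-gp inhibitor Tariquidar at 1 µM co-present. IC50 came from sigmoidal fits of 2 to 4 independent experiments.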

[12] = Selectivity ratio of IC50 for human MES-SA cells to IC50 for human MES-SA/DX5 cells incubated for 72 hrs by MTT assay; type: functional
Summary of the method: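 The selectivity ratio is the IC50 in P-gp-negative parental cells divided by the IC50 in the P-gp-positive resistant partner.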

COc1cc(N/N=C/c2ccccn2)ncn1
IC50 ([1]; read-out: IC50): 1.95 µM | IC50 ([1]; read-out: pIC50 (converted)): 1.95 µM | IC50 ([2]; read-out: IC50): 2.83 µM | IC50 ([2]; read-out: pIC50 (converted)): 2.82 µM | IC50 ([3]; read-out: IC50): 2.45 µM | IC50 ([3]; read-out: pIC50 (converted)): 2.34 µM | IC50 ([4]; read-out: IC50): 2.82 µM | IC50 ([5]; read-out: IC50): 1.73 µM | IC50 ([5]; read-out: pIC50 (converted)): 1.74 µM | IC50 ([6]; read-out: IC50): 2.71 µM | IC50 ([6]; read-out: pIC50 (converted)): 2.57 µM | IC50 ([7]; read-out: IC50): 1.95 µM | IC50 ([7]; read-out: pIC50 (converted)): 1.91 µM | IC50 ([8]; read-out: IC50): 2.49 µM

CCc1ccc(/C=N/NC(=S)Nc2ccc(OC)cc2)nc1
IC50 ([3]; read-out: IC50): 0.096 µM | IC50 ([4]; read-out: IC50): 0.42 µM | IC50 ([4]; read-out: pIC50 (converted)): 0.417 µM | IC50 ([6]; read-out: IC50): 0.056 µM | IC50 ([8]; read-out: IC50): 0.072 µM | IC50 ([8]; read-out: pIC50 (converted)): 0.0631 µM

C/C(=N\NC(=S)Nc1ccccc1C)c1ccccn1
IC50 ([3]; read-out: IC50): 0.03 µM | IC50 ([3]; read-out: pIC50 (converted)): 0.0295 µM | IC50 ([6]; read-out: IC50): 0.092 µM | IC50 ([6]; read-out: pIC50 (converted)): 0.0871 µM

FC(F)(F)c1ccccc1NC(=S)N/N=C/c1ccccn1
IC50 ([3]; read-out: IC50): 0.13 µM | IC50 ([3]; read-out: pIC50 (converted)): 0.12 µM | IC50 ([6]; read-out: IC50): 0.16 µM | IC50 ([6]; read-out: pIC50 (converted)): 0.138 µM

O=[N+]([O-])c1ccc(NC(=S)N/N=C/c2ccccn2)cc1
IC50 ([1]; read-out: IC50): 1.37 µM | IC50 ([1]; read-out: pIC50 (converted)): 1.35 µM | IC50 ([2]; read-out: IC50): 1.99 µM | IC50 ([2]; read-out: pIC50 (converted)): 1.78 µM | IC50 ([3]; read-out: IC50): 2.74 µM | IC50 ([3]; read-out: pIC50 (converted)): 2.69 µM | IC50 ([4]; read-out: IC50): 2.7 µM | IC50 ([4]; read-out: pIC50 (converted)): 2.57 µM | IC50 ([5]; read-out: IC50): 0.67 µM | IC50 ([5]; read-out: pIC50 (converted)): 0.617 µM | IC50 ([6]; read-out: IC50): 2.74 µM | IC50 ([6]; read-out: pIC50 (converted)): 2.75 µM | IC50 ([7]; read-out: IC50): 1.05 µM | IC50 ([7]; read-out: pIC50 (converted)): 1.02 µM | IC50 ([8]; read-out: IC50): 1.83 µM | IC50 ([8]; read-out: pIC50 (converted)): 1.78 µM

C/C(=N\NC(=S)Nc1cccc(C)c1)c1ccccn1
IC50 ([3]; read-out: IC50): 0.032 µM | IC50 ([3]; read-out: pIC50 (converted)): 0.0316 µM | IC50 ([6]; read-out: IC50): 0.063 µM | IC50 ([6]; read-out: pIC50 (converted)): 0.0617 µM

O=[N+]([O-])c1ccc(O)c(/C=N/Nc2nc3ccccc3s2)c1
IC50 ([3]; read-out: IC50): 4.07 µM | IC50 ([3]; read-out: pIC50 (converted)): 3.8 µM | IC50 ([6]; read-out: IC50): 1.99 µM | IC50 ([6]; read-out: pIC50 (converted)): 1.86 µM

O=C1Nc2ccccc2/C1=N/NC(=S)Nc1cccc(C(F)(F)F)c1
Ratio IC50 [9]: 2.42 | Activity [10]: inactive | Activity [11]: inactive | IC50 ([3]; read-out: IC50): 3.34 µM | IC50 ([4]; read-out: IC50): 2.06 µM | Ratio IC50 [12]: 1.44 | IC50 ([6]; read-out: IC50): 1.95 µM | IC50 ([8]; read-out: IC50): 1.4 µM

C/C(=N\NC(=S)Nc1ccccc1)c1ccccn1
pIC50 [3]: inactive | pIC50 [6]: inactive
